Laboratory results: ChEMBL document CHEMBL5260822, “Structure-based design and synthesis of 2,4-diaminopyrimidines as EGFR L858R/T790M selective inhibitors for NSCLC” (Eur J Med Chem, 2017)
Values belong to the compound of their own block, whether it stands above or below them.

Tests used:
[1] = species: Homo sapiens; assay: Selectivity ratio, ratio of IC50 for inhibition of wild type EGFR (unknown origin) to IC50 for inhibition of EGFR L858R/T790M mutant (unknown origin)
Method in brief: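 EGFR WT and L858R/T790M kinase domains expressed in a baculovirus system and purified on Ni-NTA. Kinase activity measured by ELISA-based EGFR tyrosine kinase assay; at least three independent determinations, mean ± SD.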

[2] = target: Epidermal growth factor receptor (Homo sapiens, UniProt P00533); assay: Inhibition of wild type EGFR (unknown origin) expressed in baculovirus expression system by ELISA
Sequence of Epidermal growth factor receptor (Homo sapiens, UniProt P00533) (P00533 whole entry): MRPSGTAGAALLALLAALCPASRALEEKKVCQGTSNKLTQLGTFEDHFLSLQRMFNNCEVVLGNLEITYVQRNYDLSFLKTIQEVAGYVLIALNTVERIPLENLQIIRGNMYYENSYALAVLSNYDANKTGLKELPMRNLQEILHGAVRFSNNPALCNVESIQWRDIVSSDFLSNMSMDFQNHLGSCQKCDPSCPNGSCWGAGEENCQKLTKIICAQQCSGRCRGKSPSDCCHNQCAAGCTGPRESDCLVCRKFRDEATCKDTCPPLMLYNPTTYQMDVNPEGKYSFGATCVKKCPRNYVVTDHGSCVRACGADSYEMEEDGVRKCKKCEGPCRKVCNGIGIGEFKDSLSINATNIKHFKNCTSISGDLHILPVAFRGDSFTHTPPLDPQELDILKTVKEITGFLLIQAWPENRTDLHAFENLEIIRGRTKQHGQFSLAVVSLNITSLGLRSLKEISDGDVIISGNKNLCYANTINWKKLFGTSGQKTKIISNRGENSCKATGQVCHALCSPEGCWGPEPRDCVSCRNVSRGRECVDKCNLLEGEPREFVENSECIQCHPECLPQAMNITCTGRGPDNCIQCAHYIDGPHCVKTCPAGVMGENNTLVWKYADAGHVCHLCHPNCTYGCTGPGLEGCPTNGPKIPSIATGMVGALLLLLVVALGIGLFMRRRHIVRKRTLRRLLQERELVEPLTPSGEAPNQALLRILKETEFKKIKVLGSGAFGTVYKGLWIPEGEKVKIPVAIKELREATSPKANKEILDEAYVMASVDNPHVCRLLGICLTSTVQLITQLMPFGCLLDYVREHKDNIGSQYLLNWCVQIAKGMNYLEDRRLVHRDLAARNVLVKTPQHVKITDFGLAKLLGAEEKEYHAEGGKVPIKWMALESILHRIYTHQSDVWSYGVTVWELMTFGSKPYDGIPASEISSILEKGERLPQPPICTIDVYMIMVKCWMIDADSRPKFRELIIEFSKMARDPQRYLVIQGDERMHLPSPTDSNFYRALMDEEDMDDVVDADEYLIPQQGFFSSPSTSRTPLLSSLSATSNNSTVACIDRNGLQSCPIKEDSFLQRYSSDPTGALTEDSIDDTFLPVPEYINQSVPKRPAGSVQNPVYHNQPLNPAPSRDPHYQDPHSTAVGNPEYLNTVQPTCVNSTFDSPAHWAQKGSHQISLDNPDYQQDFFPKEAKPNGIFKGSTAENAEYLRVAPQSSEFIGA

[3] = target: Epidermal growth factor receptor (Homo sapiens, UniProt P00533, L858R/T790M); assay: Inhibition of EGFR L858R/T790M mutant (unknown origin) expressed in baculovirus expression system by ELISA
Sequence of Epidermal growth factor receptor (Homo sapiens, UniProt P00533, L858R/T790M) (P00533 25-1210 T790M/L858R limits assumed): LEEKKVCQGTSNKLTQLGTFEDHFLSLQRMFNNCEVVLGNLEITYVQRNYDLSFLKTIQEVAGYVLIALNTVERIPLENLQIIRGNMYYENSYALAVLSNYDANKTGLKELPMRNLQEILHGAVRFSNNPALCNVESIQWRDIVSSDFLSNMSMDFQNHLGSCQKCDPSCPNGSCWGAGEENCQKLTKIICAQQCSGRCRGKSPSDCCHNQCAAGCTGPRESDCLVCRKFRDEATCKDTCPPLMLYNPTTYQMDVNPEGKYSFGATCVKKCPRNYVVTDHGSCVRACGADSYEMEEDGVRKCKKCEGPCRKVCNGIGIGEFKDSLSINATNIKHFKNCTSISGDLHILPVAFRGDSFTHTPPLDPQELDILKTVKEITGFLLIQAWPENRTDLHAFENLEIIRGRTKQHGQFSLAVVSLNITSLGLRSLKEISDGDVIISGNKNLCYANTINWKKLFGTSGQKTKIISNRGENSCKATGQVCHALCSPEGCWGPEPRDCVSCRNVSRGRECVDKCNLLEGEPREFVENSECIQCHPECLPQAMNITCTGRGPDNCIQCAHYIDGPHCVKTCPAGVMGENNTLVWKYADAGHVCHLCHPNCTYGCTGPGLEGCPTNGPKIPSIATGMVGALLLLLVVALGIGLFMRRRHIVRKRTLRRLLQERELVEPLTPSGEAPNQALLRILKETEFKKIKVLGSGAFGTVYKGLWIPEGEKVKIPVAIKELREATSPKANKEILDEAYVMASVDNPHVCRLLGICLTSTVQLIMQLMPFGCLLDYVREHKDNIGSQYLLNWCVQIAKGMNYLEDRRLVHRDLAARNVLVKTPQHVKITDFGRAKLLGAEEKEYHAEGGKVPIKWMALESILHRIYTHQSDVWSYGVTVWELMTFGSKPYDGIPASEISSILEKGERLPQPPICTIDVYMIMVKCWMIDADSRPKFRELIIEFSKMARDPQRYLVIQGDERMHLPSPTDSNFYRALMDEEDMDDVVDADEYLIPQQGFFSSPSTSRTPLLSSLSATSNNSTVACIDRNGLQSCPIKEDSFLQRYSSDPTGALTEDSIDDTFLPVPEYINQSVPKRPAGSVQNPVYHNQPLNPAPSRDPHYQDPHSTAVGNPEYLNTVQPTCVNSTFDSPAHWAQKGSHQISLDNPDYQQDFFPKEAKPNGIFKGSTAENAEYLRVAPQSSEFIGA

[4] = test system: A-431; assay: Antiproliferative activity against human A-431 cells harboring wild type EGFR assessed as inhibition of cell proliferation incubated for 72 hrs by sulforhodamine B colorimetric assay; type: functional, cell-based; conditions: A-431, 72 h
[5] = test system: NCI-H1975; assay: Antiproliferative activity against human NCI-H1975 cells harboring EGFR L858R/T790M double mutant assessed as inhibition of cell proliferation incubated for 72 hrs by sulforhodamine B colorimetric assay; type: functional, cell-based; conditions: NCI-H1975, 72 h
[6] = target: Epidermal growth factor receptor (Homo sapiens, UniProt P00533, T790M); assay: Inhibition of EGFR T790M mutant (unknown origin) expressed in baculovirus expression system by ELISA
Sequence of Epidermal growth factor receptor (Homo sapiens, UniProt P00533, T790M) (P00533 25-1210 T790M limits assumed): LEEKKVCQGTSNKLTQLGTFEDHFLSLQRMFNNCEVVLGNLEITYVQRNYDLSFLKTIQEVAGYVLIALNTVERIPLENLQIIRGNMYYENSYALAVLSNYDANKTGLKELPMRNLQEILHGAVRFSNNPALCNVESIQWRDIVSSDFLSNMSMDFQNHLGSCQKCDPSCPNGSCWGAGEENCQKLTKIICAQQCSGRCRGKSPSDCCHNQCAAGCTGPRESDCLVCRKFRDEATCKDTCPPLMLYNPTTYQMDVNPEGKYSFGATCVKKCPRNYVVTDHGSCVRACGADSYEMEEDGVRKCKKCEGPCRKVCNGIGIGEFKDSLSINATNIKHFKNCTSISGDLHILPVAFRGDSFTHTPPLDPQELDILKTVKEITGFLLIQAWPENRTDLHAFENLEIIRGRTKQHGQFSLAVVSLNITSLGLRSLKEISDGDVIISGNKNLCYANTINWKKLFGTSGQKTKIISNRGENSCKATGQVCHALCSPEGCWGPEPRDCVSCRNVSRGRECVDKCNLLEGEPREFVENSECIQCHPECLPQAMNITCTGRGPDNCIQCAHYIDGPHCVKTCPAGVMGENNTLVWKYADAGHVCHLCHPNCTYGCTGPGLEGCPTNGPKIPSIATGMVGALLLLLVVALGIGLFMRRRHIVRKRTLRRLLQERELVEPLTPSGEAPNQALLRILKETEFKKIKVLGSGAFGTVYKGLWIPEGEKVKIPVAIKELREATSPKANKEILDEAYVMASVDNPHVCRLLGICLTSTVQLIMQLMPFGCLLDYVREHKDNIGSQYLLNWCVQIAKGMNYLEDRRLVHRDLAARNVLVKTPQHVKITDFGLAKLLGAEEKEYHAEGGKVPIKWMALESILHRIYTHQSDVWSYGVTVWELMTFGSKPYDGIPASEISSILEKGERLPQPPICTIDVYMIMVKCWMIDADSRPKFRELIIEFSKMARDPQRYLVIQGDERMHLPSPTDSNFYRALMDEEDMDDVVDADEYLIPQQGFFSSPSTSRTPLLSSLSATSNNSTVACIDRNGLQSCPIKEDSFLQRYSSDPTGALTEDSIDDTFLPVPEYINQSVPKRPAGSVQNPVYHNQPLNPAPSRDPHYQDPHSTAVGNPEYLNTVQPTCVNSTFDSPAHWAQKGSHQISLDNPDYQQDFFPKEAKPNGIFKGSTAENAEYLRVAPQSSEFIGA

SMILES: CN1CCN(c2ccc(Nc3ncc(Br)c(Nc4ccc5nccnc5c4)n3)cc2)CC1
Ratio IC50 [1]: 2
IC50 [2]: 408 nM
IC50 [3]: 236 nM

SMILES: CC(=O)N1CCc2cc(Nc3nc(Nc4ccc(N5CCN(C)CC5)cc4)ncc3Br)ccc21
Ratio IC50 [1]: 2
IC50 [2]: 14300 nM
IC50 [3]: 6000 nM

SMILES: CC(=O)N1CCc2ccc(Nc3nc(Nc4ccc(N5CCN(C)CC5)cc4)ncc3Br)cc21
IC50 [2]: 5700 nM
IC50 [3]: 8600 nM

SMILES: C=CC(=O)Nc1cc(Nc2ncc(Br)c(Nc3ccc4c(c3)CCC4)n2)ccc1N(C)CCN(C)C
IC50 [4]: 256 nM
IC50 [2]: 26.2 nM
IC50 [3]: 0.6 nM
IC50 [5]: 106 nM

IC50 [4]: 200 nM
IC50 [5]: 190 nM
SMILES: C=CC(=O)Nc1cc(Nc2ncc(Br)c(Nc3ccc4ccn(C)c4c3)n2)ccc1N1CCN(C)CC1

SMILES: COc1cnc(Nc2ccc(N3CCN(C)CC3)cc2)nc1Nc1ccc2[nH]ccc2c1
IC50 [6]: 224 nM
IC50 [2]: > 1000 nM
IC50 [3]: 155 nM

SMILES: C=CC(=O)Nc1cc(Nc2ncc(Br)c(Nc3ccc4cc[nH]c4c3)n2)ccc1N1CCN(C)CC1
IC50 [4]: 108 nM
IC50 [2]: 234 nM
IC50 [3]: 16.4 nM
IC50 [5]: 451 nM

SMILES: CN1CCN(c2ccc(Nc3ncc(Br)c(Nc4ccc5[nH]c(Cc6cccc(F)c6)cc5c4)n3)cc2)CC1
Ratio IC50 [1]: 7
IC50 [2]: 325 nM
IC50 [3]: 49 nM

SMILES: C=CC(=O)Nc1cc(Nc2ncc(Br)c(Nc3ccc4c(c3)CCC4)n2)ccc1N1CCN(C)CC1
IC50 [4]: 135 nM
IC50 [2]: 466 nM
IC50 [3]: 27.7 nM
IC50 [5]: 306 nM

SMILES: CN1CCN(c2ccc(Nc3ncc(Br)c(Nc4ccc5ncccc5c4)n3)cc2)CC1
IC50 [2]: > 10000 nM
IC50 [3]: 7800 nM

SMILES: CN1CCN(c2ccc(Nc3ncc(C(F)(F)F)c(Nc4ccc5[nH]ccc5c4)n3)cc2)CC1
IC50 [6]: 102 nM
IC50 [2]: > 1000 nM
IC50 [3]: 121 nM

SMILES: CN1CCN(c2ccc(Nc3ncc(Br)c(Nc4ccc5c(c4)CCC5)n3)cc2)CC1
Ratio IC50 [1]: 194
IC50 [2]: 6800 nM
IC50 [3]: 35 nM

SMILES: CN1CCN(c2ccc(Nc3nccc(Nc4ccc5[nH]ccc5c4)n3)cc2)CC1
IC50 [6]: 100 nM
IC50 [2]: 49 nM
IC50 [3]: 220 nM

SMILES: CN1CCN(c2ccc(Nc3ncc(Br)c(Nc4ccc5cc[nH]c5c4)n3)cc2)CC1
Ratio IC50 [1]: 74
IC50 [2]: 1400 nM
IC50 [3]: 19 nM

SMILES: Cc1cnc(Nc2ccc(N3CCN(C)CC3)cc2)nc1Nc1ccc2[nH]ccc2c1
IC50 [6]: 197 nM
IC50 [2]: > 1000 nM
IC50 [3]: 171 nM

SMILES: CN1CCN(c2ccc(Nc3ncc(Br)c(Nc4ccc5[nH]ccc5c4)n3)cc2)CC1
Ratio IC50 [1]: 23
IC50 [6]: 53 nM
IC50 [2]: > 1000 nM
IC50 [3]: 35 nM

SMILES: CN1CCN(c2ccc(Nc3ncc([N+](=O)[O-])c(Nc4ccc5[nH]ccc5c4)n3)cc2)CC1
IC50 [6]: > 1000 nM
IC50 [2]: > 1000 nM
IC50 [3]: 906 nM

SMILES: CN1CCN(c2ccc(Nc3ncc(Br)c(Nc4ccc5ccn(C)c5c4)n3)cc2)CC1
Ratio IC50 [1]: 62
IC50 [2]: 1300 nM
IC50 [3]: 21 nM

SMILES: CN1CCN(c2ccc(Nc3ncc(Br)c(Nc4ccc5[nH]ncc5c4)n3)cc2)CC1
Ratio IC50 [1]: 10
IC50 [2]: 393 nM
IC50 [3]: 39 nM

SMILES: CN1CCN(c2ccc(Nc3ncc(Br)c(Nc4ccc5cn[nH]c5c4)n3)cc2)CC1
Ratio IC50 [1]: 26
IC50 [2]: 1100 nM
IC50 [3]: 43 nM

IC50 [4]: 1300 nM
IC50 [5]: 128 nM
SMILES: C=CC(=O)Nc1cccc(Oc2nc(Nc3ccc(N4CCN(C)CC4)cc3OC)ncc2Cl)c1

SMILES: CN1CCN(c2ccc(Nc3ncc(F)c(Nc4ccc5[nH]ccc5c4)n3)cc2)CC1
IC50 [6]: 232 nM
IC50 [2]: > 1000 nM
IC50 [3]: 181 nM

SMILES: C=CC(=O)Nc1cc(Nc2ncc(Br)c(Nc3ccc4cc[nH]c4c3)n2)ccc1N(C)CCN(C)C
IC50 [4]: 143 nM
IC50 [2]: 8.7 nM
IC50 [3]: 200 nM
IC50 [5]: 111 nM

SMILES: CN1CCN(c2ccc(Nc3ncc(Cl)c(Nc4ccc5[nH]ccc5c4)n3)cc2)CC1
IC50 [6]: 105 nM
IC50 [2]: 557 nM
IC50 [3]: 46 nM
